Active and inactive are the calls of the source. The rule behind the calls is not given here.
Columns and labels:
Format in all cases: tissue-based
Mu-type opioid receptor = Mu-type opioid receptor (Rattus norvegicus, UniProt P33535); test: (§1) Displacement of [3H]DAMGO from mu opioid receptor in rat brain homogenate after 1 hr by liquid scintillation counting
Summary of the method: (§2)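 Competition with 12 concentrations of test compound, 1 h at 25°C; terminated by rapid vacuum filtration through GF/B filters presoaked in 0.5% polyethyleneimine. Bound radioactivity counted by liquid scintillation; Ki by Cheng-Prusoff.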

[1] = molecular target: Kappa-type opioid receptor (Rattus norvegicus, UniProt P34975); test: (§3) Displacement of [3H]U69593 from kappa opioid receptor in rat brain homogenate after 1 hr by liquid scintillation counting
Sequence of Kappa-type opioid receptor (P34975 whole entry): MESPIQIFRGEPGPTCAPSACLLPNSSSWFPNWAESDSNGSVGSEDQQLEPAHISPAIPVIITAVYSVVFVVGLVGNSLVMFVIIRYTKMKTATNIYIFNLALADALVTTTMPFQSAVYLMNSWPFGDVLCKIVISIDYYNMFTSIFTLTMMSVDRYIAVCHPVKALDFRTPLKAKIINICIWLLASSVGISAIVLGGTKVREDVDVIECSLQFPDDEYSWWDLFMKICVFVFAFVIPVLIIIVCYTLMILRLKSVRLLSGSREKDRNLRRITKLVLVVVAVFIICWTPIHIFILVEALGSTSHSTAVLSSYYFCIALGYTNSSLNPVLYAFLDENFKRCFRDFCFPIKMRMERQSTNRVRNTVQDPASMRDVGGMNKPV

[2] = molecular target: Delta-type opioid receptor (Rattus norvegicus, UniProt P33533); test: (§4) Displacement of [3H]DPDPE from delta opioid receptor in rat brain homogenate after 1 hr by liquid scintillation counting
Sequence of Delta-type opioid receptor (P33533 whole entry): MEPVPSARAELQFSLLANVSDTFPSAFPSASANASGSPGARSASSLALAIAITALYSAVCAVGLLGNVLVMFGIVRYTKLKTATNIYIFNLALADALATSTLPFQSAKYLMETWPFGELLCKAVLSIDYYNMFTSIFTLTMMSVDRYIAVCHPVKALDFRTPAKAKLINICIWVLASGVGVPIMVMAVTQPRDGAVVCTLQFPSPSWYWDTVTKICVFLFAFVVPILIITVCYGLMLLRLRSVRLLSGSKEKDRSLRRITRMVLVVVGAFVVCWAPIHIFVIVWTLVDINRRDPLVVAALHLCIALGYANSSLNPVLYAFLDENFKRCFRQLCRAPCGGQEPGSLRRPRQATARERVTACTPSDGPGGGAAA

[3] = molecular target: Mu-type opioid receptor (Rattus norvegicus) (UniProt P33535); test: as §1; summary of the method: as §2
Sequence of Mu-type opioid receptor (Rattus norvegicus) (P33535 whole entry): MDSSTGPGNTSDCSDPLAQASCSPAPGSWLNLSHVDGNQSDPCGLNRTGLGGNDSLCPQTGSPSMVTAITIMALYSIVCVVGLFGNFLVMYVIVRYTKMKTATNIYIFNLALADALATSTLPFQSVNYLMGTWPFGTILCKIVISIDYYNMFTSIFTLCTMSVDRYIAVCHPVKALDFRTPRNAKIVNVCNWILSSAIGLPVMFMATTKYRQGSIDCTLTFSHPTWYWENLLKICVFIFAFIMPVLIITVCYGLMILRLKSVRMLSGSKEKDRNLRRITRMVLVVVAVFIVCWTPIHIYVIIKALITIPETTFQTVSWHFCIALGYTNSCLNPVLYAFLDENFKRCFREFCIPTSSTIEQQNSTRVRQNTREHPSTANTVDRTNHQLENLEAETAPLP

[4] = molecular target: Kappa-type opioid receptor (Rattus norvegicus) (UniProt P34975); test: as §3
Sequence of Kappa-type opioid receptor (Rattus norvegicus) (P34975 whole entry): as the sequence (P34975 whole entry) above

[5] = molecular target: Delta-type opioid receptor (Rattus norvegicus) (UniProt P33533); test: as §4
Sequence of Delta-type opioid receptor (Rattus norvegicus) (P33533 whole entry): as the sequence (P33533 whole entry) above

Sequence of Mu-type opioid receptor (P33535 whole entry): as the sequence (P33535 whole entry) above

| Compound | Ki (Mu-type opioid receptor) | Activity [3] | Activity [4] | Activity [5] | Ki [1] | Ki [2] |
| --- | --- | --- | --- | --- | --- | --- |
| CN(CCCc1ccccc1)CCOCCCc1ccccc1 | 1.52 µM |  |  |  | > 10 µM | 6.65 µM |
| CCCCN(CCCC)CCOC/C=C/c1ccccc1 | 2.49 µM |  |  |  | > 10 µM | > 10 µM |
| CN(CCOCCCc1ccccc1)CCc1ccccc1 | 2.31 µM |  |  |  | > 10 µM |  |
| CN(CCCc1ccccc1)CCOC/C=C/c1ccccc1 |  |  |  |  | > 10 µM | > 10 µM |
| CCN(CC)C(=O)COC/C=C/c1ccccc1 | > 10 µM |  |  |  |  |  |
| CN(CCOC/C=C/c1ccccc1)CCc1ccccc1 | 1.68 µM |  |  |  | > 10 µM | 6.85 µM |
| CCCN(CCC)CCOC/C=C/c1ccccc1 | > 10 µM |  |  |  |  |  |
| C=CCN(CC=C)CCOC/C=C/c1ccccc1 | > 10 µM |  | inactive | inactive |  |  |
| CN(CCOC/C=C/c1ccccc1)Cc1ccccc1 | 3.04 µM |  |  |  | > 10 µM | > 10 µM |
| CN(CCOCCCc1ccccc1)Cc1ccccc1 | 2.76 µM |  |  |  | > 10 µM | > 10 µM |
| CCCCN(CCCC)CCOCCCc1ccccc1 | 2.49 µM |  |  |  | > 10 µM | > 10 µM |
| CN(C)CCOC/C=C/c1ccccc1 | > 10 µM |  |  |  |  |  |

Second part, led by results:

| Ki (Mu-type opioid receptor) | Activity [3] | Activity [4] | Activity [5] | Compound | Ki [1] | Ki [2] |
| --- | --- | --- | --- | --- | --- | --- |
| > 10 µM |  |  |  | CCN(CC)CCOC/C=C/c1ccccc1 |  |  |
|  | inactive | inactive | inactive | c1ccc(CCCOCCN2CCCCC2)cc1 |  |  |
|  | inactive | inactive | inactive | C(=C\c1ccccc1)/COCCN1CCCC1 |  |  |
| > 10 µM |  |  |  | CN(C)CCOCCCc1ccccc1 |  |  |
| > 10 µM |  |  |  | C(=C\c1ccccc1)/COCCN1CCCCCC1 |  |  |
|  | inactive | inactive | inactive | C(=C\c1ccccc1)/COCCN1CCCCC1 |  |  |
|  | inactive | inactive | inactive | c1ccc(CCCOCCN2CCCCCC2)cc1 |  |  |
| > 10 µM |  |  |  | CCN(CC)CCOCCCc1ccccc1 |  |  |
| > 10 µM |  |  |  | CCN(CC)C(=O)COCCCc1ccccc1 |  |  |
| > 10 µM |  | inactive | inactive | C=CCN(CC=C)CCOCCCc1ccccc1 |  |  |
| > 10 µM |  |  |  | CCCN(CCC)CCOCCCc1ccccc1 |  |  |
|  | inactive | inactive | inactive | c1ccc(CCCOCCN2CCCC2)cc1 |  |  |

Source: ChEMBL document CHEMBL2046286, “Deconstructing 14-phenylpropyloxymetopon: minimal requirements for binding to mu opioid receptors” (Bioorg Med Chem, 2012)
